Shown is part of a subset that was picked to be rich in hits.
Jurkat NFkB inh: inhibitors of the PMA/ionomycin-induced NF-kB reporter in Jurkat cells; PMA/ionomycin-induced NF-kB luciferase reporter, luminescence; inhibition, % at 4 µM; 330,000 tested, 0.53% active; AID 435003; in the data active means inhibition above about 50%
CHOP inhibitor: CHOP inhibition in unfolded protein response; CHO-K1 CHOP-promoter luciferase, tunicamycin-induced, 15-18 h; inhibition, % at 10 µM; 220,000 tested, 3.8% active;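 active means compounds that reduced the stress-induced luciferase reporter signal by more than about 70% of percent inhibition, limit read from the data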
UPR CHOP act: activators of apoptotic arm of unfolded protein response (CHOP); activation, % at 10 µM; AID 449763; 330,000 tested, 0.34% active; CHO-CHOP luciferase reporter, UPR activation, luminescence; percent of tunicamycin response over DMSO baseline;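 active means at 10 µM dose, activation of 40% or more, normalized to positive control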
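Material: CHO-CHOP cells, stable luciferase reporter of PERK-eIF2a-CHOP signalling; quantity: 500 reporter cells seeded per well; buffer or medium: F12 medium containing 10% fetal bovine serum; compound: one dose, 10 µM in 0.5% DMSO; incubation: 6 h compound treatment, 37 °C; measured by: Steady-Glo luciferase luminescence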
XBP1 UPR activ: activators of adaptive arm of unfolded protein response (XBP1). CHO-XBP1 luciferase reporter, IRE1-XBP1 UPR activation, luminescence; percent of tunicamycin response, DMSO as zero. activation, % at 20 µM. 330,000 tested, 0.33% active. AID 463104;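 active means versus positive control, 20 µM dose yields 30% or more activation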
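assay system = CHO-XBP1 luciferase reporter cells | amount = 1000 cells/well | buffer or medium = F12 plus 10% FBS | compound dosing = single point, 20 µM final compound, 1% DMSO | incubation = 16-18 h cell attachment at 37 °C, then 6 h compound exposure | detection = Steady-Glo luminescence read | controls = tunicamycin 10 µg/mL and vehicle-only wells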
697 NFkB inh: inhibitors of the PMA/ionomycin-induced NF-kB reporter in 697 B cells; 697 B-cell NF-kB luciferase reporter, 16 h; inhibition, % at 4 µM; AID 435022; 330,000 tested, 0.33% active; in the data active means inhibition above about 35%
CHOP confirm: confirmation of CHOP induction inhibitors; 2,100 tested, 45% active; CHO-CHOP promoter luciferase reporter, tunicamycin-induced, luminescence; shares compounds with CHOP inhibitor; inhibition, % at 10 µM;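 active means mean of three repeat readings of reporter signal inhibition above a set limit, cut at about 70% in these data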
Each line names hits and unclear results; the compound was inactive in the other large screens (follow-up assays come after a bar, where shown).

COc1ccccc1NC(=O)c1oc2ccc(C)cc2c1C	none
CCc1ccc(OCC(=O)NC(NC(=S)Nc2ccc(Cl)cc2)C(Cl)(Cl)Cl)cc1 (configuration not stated)	CHOP inhibitor 102 | CHOP confirm 70
CN(CC(=O)Nc1cccc(F)c1)C(=O)CCCn1c(=O)oc2ccccc21	none (no result: CHOP inhibitor)
CCCC(C(=O)NC1CCCC1)N(Cc1ccc(OC)cc1)C(=O)c1snc(C(N)=O)c1N (configuration not stated)	none (no result: CHOP inhibitor)
Cc1ccc(OCC(=O)N2CCN(c3nnc(-c4ccc(C)cc4)c4ccccc34)CC2)cc1	CHOP inhibitor 97.4 | CHOP confirm 74.6
CC1CCN(C(=O)/C(=C/c2ccccc2Cl)c2ccccc2)CC1	CHOP inhibitor 100.8 | CHOP confirm 87.6
O=C(Nc1ccc(Cl)cc1)Nc1nc(-c2ccccc2O)cs1	CHOP inhibitor 103.9 | CHOP confirm inactive
Cc1cc(C)n2nc(SCC(=O)N(CCC#N)c3ccc(F)cc3)nc2n1	none (no result: CHOP inhibitor)
COC(=O)CN1C(=S)N(Cc2ccccc2)C(=O)C1CC(=O)Nc1ccc(Br)cc1 (configuration not stated)	CHOP inhibitor 102.1 | CHOP confirm 97.8
CCn1c2ccc(C)cc2c2n[nH]c(=S)nc21	none (no result: CHOP inhibitor)
C=CCOc1ccccc1CN1CCCN(C)CC1	none (no result: CHOP inhibitor)
O=C(c1ccc2c3n(nc2c1)-c1ccc(Cl)cc1CO3)N1CCCCC1	none
CCOC(=O)c1sc(SC)c2c1CCCC2=O	none
Cc1ccc(N2CCN(C(=O)c3ccccc3F)CC2)c(C)c1	CHOP inhibitor 92.6
Cc1nc2c(=O)[nH]c3ccccc3c2o1	none
CCCCC(=O)NC(c1cccs1)c1cc(Cl)c2cccnc2c1O (configuration not stated)	CHOP inhibitor 97
Cc1ccc(OCC(=O)N/N=C/c2cccc3cccnc23)cc1	none (no result: CHOP inhibitor)
CCOc1ccc(NC(=O)CCCOc2cc(=O)n(C)c3ccccc23)cc1	CHOP inhibitor 74
CCCCc1nc2cc(C(=O)N3CCCC(COC)C3)ccc2o1 (configuration not stated)	none (no result: CHOP inhibitor)
C/C(=N\NC(=O)COc1ccccc1-c1ccccc1)c1ccc(O)cc1O	CHOP inhibitor 104 | CHOP confirm inactive
CC(C)C(=O)Nc1ccc(N2CCOCC2)c(S(=O)(=O)Nc2ccccc2Cl)c1	none (no result: CHOP inhibitor)
CCCN1C(C)C(C(=O)OCC)=CN(Cc2cccc(I)c2)S1(=O)=O (configuration not stated)	none (no result: Jurkat NFkB inh, CHOP inhibitor)
CCOc1ccc(/C(C)=N/N2C(=O)C(CC(=O)Nc3ccc(OC)cc3[N+](=O)[O-])SC2=Nc2cccc(C)c2C)cc1 (configuration not stated)	none
c1ccc(CN2CCC(Nc3nc(-c4ccccc4)nc4ccccc34)CC2)cc1	CHOP inhibitor 102 | CHOP confirm inactive
CC(C)=NOc1cc(NC(=O)CCl)cc([N+](=O)[O-])c1	CHOP inhibitor 111 | CHOP confirm 110
CCOc1ccc(N2C(=O)CC(NC3CCN(C(=O)c4cccs4)CC3)C2=O)cc1 (configuration not stated)	none (no result: CHOP inhibitor)
Cc1ccnc(N2C(=O)c3cccc4c([N+](=O)[O-])ccc(c34)C2=O)c1	CHOP inhibitor 106 | CHOP confirm inactive
COc1ccccc1-c1cc(C(F)(F)F)nc(N2CCN(c3ccccc3)CC2)n1	none
Clc1cc(/C=N\NC2=NCCN2)cc(Cl)n1	none (no result: CHOP inhibitor)
Cc1nc(NC(=O)CSc2nc3cccnc3n2Cc2ccccc2)sc1C	CHOP inhibitor 104 | CHOP confirm 91
Brc1ccc(CSc2nnc(Cc3c[nH]c4ccccc34)o2)cc1	CHOP inhibitor 103.5 | CHOP confirm inactive
Cc1cccc(C)c1OCC(O)Cn1c2ccccc2c2ccccc21 (configuration not stated)	CHOP inhibitor 106.8 | CHOP confirm inactive
Oc1ccc(Br)cc1-c1nc2cnccn2c1NC1CCCCC1	CHOP inhibitor 98 | CHOP confirm 87
C/C(N)=C(/C#N)C(=O)COC(=O)C1CCC(C(C)(C)C)CC1 (configuration not stated)	CHOP inhibitor 97.3 | CHOP confirm 86.7
COCCn1c(SCC(=O)Nc2ccc(OC)cc2)nc2c(oc3ccccc32)c1=O	none
CCCCC1=CC2=C(c3ccco3)C(=O)C(C)(OC(=O)c3ccc(OC)cc3)C(=O)C2=CN1CCc1ccccn1 (configuration not stated)	none
CC(/C=N/n1c(C2CCCCC2)n[nH]c1=S)=C\c1ccccc1	CHOP inhibitor 107 | CHOP confirm 102
CCCCCCCCNC(C)C(O)c1ccc(SC(C)C)cc1 (configuration not stated)	CHOP inhibitor 108 | CHOP confirm 128
O=C(NCCS(=O)(=O)NCCCc1ccccc1)c1ccccc1	none (no result: CHOP inhibitor)
COc1ccc(S(=O)(=O)NCCN2CCOCC2)c(C)c1C	none (no result: CHOP inhibitor)
CCCc1nc(SCC(=O)Nc2ccccc2)c2c(=O)n(C)c(=O)n(C)c2n1	CHOP inhibitor 99 | CHOP confirm inactive
O=[N+]([O-])c1ccc(N/N=C/c2c[nH]c3ccccc23)c(S(=O)(=O)Nc2ccc(Cl)cc2)c1	CHOP inhibitor 106.4 | CHOP confirm inactive
C=CCc1cccc(CNc2nc3ccccc3n2C(C)C)c1O	CHOP inhibitor 108 | CHOP confirm inactive
COc1ccc(Br)cc1/C=N/NC(=O)c1cc(OC)c(OC)c(OC)c1	none
OC(CNCc1ccco1)Cn1c2ccc(Br)cc2c2cc(Br)ccc21 (configuration not stated)	CHOP inhibitor 108 | CHOP confirm inactive
CCc1ccc(NSc2ccccc2[N+](=O)[O-])cc1	CHOP inhibitor 102 | CHOP confirm inactive
Cc1cccc(OCC(=O)N/N=C/c2cccn2C)c1	none
COc1ccc2cc(-c3ccon3)ccc2c1	none (no result: CHOP inhibitor)
CCCc1cc(=O)[nH]c(SCCOc2ccc(Cl)cc2)n1	CHOP inhibitor 101 | CHOP confirm inactive
COc1ccc(C2=NN(c3ccccc3)C(c3cn(CCC(=O)O)nc3-c3ccccc3)C2)cc1 (configuration not stated)	CHOP inhibitor 96 | CHOP confirm inactive
COc1cc(C(=O)O/N=C2\C=CC(=O)C(C)=C2)cc(OC)c1OC	CHOP inhibitor 108 | CHOP confirm 99
CCOc1ccc(N(CC(=O)Nc2cccc(F)c2)S(=O)(=O)c2c(C)noc2C)cc1	CHOP inhibitor 72
